{
  "source": "PubChem BioAssay AID624314",
  "about": "(The Scripps Research Institute Molecular Screening Center, 2012)",
  "tested_on": "HEK293 3B-HSD promoter CAT reporter, ELISA absorbance",
  "test": "3B-HSD promoter reporter expression modulators, late-stage follow-up, counter-screen for DAX1 (NR0B1) inhibitor project, cell-based, absorbance (AID 624314)",
  "settings": "at 100 µM (top of the series)",
  "outline": "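Schedule: compound exposure 16 h at 37 °C; Assay system: HEK293 cells transfected with full-length DAX-1, SF-1, HSD3B2-promoter CAT reporter; Replicates: triplicate testing per concentration; Dosing: three-point twofold dilution series, nominal top 100 µM; Measured by: CAT EIA absorbance; Evaluation: CAT signal relative to DMSO-treated wells.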",
  "note": "The source made the active and inactive calls.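 The calls were made as follows: active = relative activity ratio above 1.25 at every tested dose; inactive = the rest.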",
  "data": [
    {"smiles": "Cn1c(=O)n(C)c2cc(C(=O)Nc3ccc4c(c3)OCCO4)ccc21", "values": [
      {"measurement": "relative activity ratio", "result": "0.26 (inactive)"}
    ]},
    {"smiles": "Cn1c(=O)n(C)c2cc(C(=O)Nc3ccc4c(c3)OCO4)ccc21", "values": [
      {"measurement": "relative activity ratio", "result": "0.34 (inactive)"}
    ]}
  ]
}
